# Screening data deposited in PubChem BioAssay by Johns Hopkins Ion Channel Center.
# Shown are actives, neighbours in structure and some others; about 3.5% of the full set was active somewhere.
# MrgX1 agonist = human MrgX1 receptor agonism, primary screen | Q96LB2 | MrgX1-HEK293 cells, Fluo-4 calcium fluorescence, agonist mode; stronger effect = higher value | B-score at 10 µM | hit rate 0.44% among 310,000;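 active = calcium response B-score plate-corrected fluorescence ratio at least 3 library SD, with starting fluorescence B-score inside 5 SD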
# Target sequence (Q96LB2 whole entry, looked up): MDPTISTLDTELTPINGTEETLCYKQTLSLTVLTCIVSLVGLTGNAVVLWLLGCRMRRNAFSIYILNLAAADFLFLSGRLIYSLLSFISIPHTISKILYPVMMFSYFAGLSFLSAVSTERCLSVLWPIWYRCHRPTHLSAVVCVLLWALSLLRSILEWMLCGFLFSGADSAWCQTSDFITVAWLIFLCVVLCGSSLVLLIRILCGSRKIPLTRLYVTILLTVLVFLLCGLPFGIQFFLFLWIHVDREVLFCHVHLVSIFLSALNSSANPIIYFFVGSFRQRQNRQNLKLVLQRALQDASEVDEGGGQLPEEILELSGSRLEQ
#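 Assay system: MrgX1-expressing HEK293 cells / Amount: fifteen thousand cells per well / Doses: test compound in the initial addition of three / Timing: cells plated overnight, dye loaded 0.5 h 37 °C, 0.5 h room temperature / Technique: kinetic calcium dye fluorescence, Fluo-4 NW / Control set: positive and negative controls per plate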
# RGS4 pot = RGS4 potentiation or activation | AID 463111 | B-score at 10 µM | HEK293 M3R/inducible RGS4, carbachol calcium flux Fluo4; stronger effect = lower value | hit rate 0.92% among 310,000;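 active = B-score of the integrated calcium signal more than 4 SD below the library mean, with starting fluorescence not abnormally high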;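 note: negative B-score means reduced calcium response which marks RGS4 activation or potentiation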
#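 test system = HEK293 cells with stable M3R and inducible RGS4 | schedule = recording 10 s baseline at 1 Hz, 100 s post-agonist | technique = Fluo4-AM (2 µM) calcium-flux fluorescence, kinetic read | measure = Agonist-evoked peak-minus-minimum fluorescence over baseline, integrated ratio, B score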
# RGS4 block = inhibitors of human RGS4; P49798; HEK293 M3R/RGS4 inducible, Fluo-4 calcium flux; stronger effect = higher value; triggered by carbachol at its EC20; B-score at 10 µM; hit rate 0.45% among 310,000; AID 463165;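 active = B-score, a plate-corrected calcium signal, over three deviations above library mean, with baseline fluorescence within five deviations of library mean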;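 note: RGS4 expression induced by doxycycline in cells with stable M3 receptor; B-score is computed from the integrated fluorescence ratio over baseline after carbachol; higher B-score means a larger calcium signal and so more RGS4 inhibition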
# Target sequence (P49798 whole entry, looked up): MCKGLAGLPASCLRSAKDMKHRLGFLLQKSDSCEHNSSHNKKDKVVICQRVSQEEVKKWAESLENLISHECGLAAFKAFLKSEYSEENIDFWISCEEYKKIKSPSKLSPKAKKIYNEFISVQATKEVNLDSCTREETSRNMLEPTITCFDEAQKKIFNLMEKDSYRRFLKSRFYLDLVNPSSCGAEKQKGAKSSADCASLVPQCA
# MrgX1 antag = blocks BAM8-22 activation of human MrgX1 receptor | Q96LB2 | MRGX1-HEK293 calcium flux, Fluo-4, BAM8-22 antagonism; stronger effect = lower value | B-score at 10 µM | hit rate 1.3% among 310,000;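 active = calcium-response B-score plate-corrected more than 3 library SD below zero, starting fluorescence within 5 deviations, no agonist response on first addition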;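 note: peak minus trough fluorescence over baseline after final BAM8-22 challenge near maximal dose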
# MrgX1 allo act = allosterically activates human MrgX1 receptor signaling. B-score at 10 µM. AID 588675. hit rate 0.63% among 310,000. MrgX1-HEK293, Fluo-4 calcium flux, FDSS; stronger effect = higher value. Q96LB2;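 active = plate-corrected calcium response at least 3 library SD above typical, normal starting fluorescence, not activating the receptor alone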;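 note: compound read alongside a low EC10 to EC30 dose of BAM8-22 agonist; peak minus trough fluorescence over baseline measured at the second addition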
# MrgX1 ant reconf = human MrgX1 receptor antagonism, re-confirmation screen. remaining BAM8-22 calcium response % of control (stronger effect = lower value), % at 10 µM. hit rate 19% among 2,300. AID 602420. shares compounds with MrgX1 antag. MrgX1-HEK293, BAM8-22 calcium flux, Fluo-4; stronger effect = lower value;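 active = remaining agonist calcium response no higher than 100% minus 3 SD of agonist-only control wells, with starting fluorescence near control levels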;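 note: agonist BAM8-22 given at a near maximal EC90 to ECmax level; peak minus minimum fluorescence divided by baseline after agonist addition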
# HEK293 Ca flux = MrgX1 antagonist counter-screen hit in parental HEK293 cells. Fluo-4 calcium fluorescence, FDSS. shares compounds with MrgX1 antag. AID 624111. hit rate 2% among 4,000. fluorescence ratio F(max-min)/F0 at 10 µM;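 active = duplicate-averaged calcium fluorescence ratio at least three times the standard deviation of buffer wells, a nonspecific response in parental cells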
# HEK293 Ca counter = activity in parental HEK293 cells without MrgX1. shares compounds with MrgX1 antag. parental HEK293 calcium flux, Fluo-4 fluorescence ratio; stronger effect = higher value. fluorescence ratio F(max-min)/F0 at 10 µM. hit rate 0.4% among 4,000. AID 624114;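 active = calcium fluorescence ratio, averaged over duplicates, at least 3 SD of the buffer-well ratio, meaning a nonspecific response in receptor-free cells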;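 note: untransfected parental HEK293 lacking MrgX1 used as counterscreen for MrgX1 allosteric activators; fluorescence change taken during the second addition on a kinetic imager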
# HEK293 Ca cntr2 = MrgX1 activator counter-screen hit in parental HEK293 cells; shares compounds with MrgX1 antag; Fluo-4 calcium fluorescence (FDSS); stronger effect = higher value; fluorescence ratio F(max-min)/F0 at 10 µM; hit rate 8.7% among 4,000;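 active = calcium fluorescence ratio at least three times the spread of buffer wells, meaning a non-specific response in parental cells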
# * hit, by the source's call; i = inactive; · = not tested or not shown.
SMILES,MrgX1 agonist,RGS4 pot,RGS4 block,MrgX1 antag,MrgX1 allo act,MrgX1 ant reconf,HEK293 Ca flux,HEK293 Ca counter,HEK293 Ca cntr2
Cc1cc(SCc2cccc(Cl)c2)nc(=O)[nH]1,i,i,i,i,i,·,·,·,·
COCC(=O)N1CCC(Oc2ccc(C(=O)NC(C)c3csc(C)n3)cc2)CC1 (configuration not stated),i,i,i,i,i,·,·,·,·
CCC(=O)Nc1nnc(-c2cccs2)s1,i,i,i,-5.05*,i,i,i,i,i
O=C(NCC1CCN(Cc2cccc(Cl)c2)CC1)Nc1ccccc1Cl,i,i,i,-5.65*,i,i,i,i,i
C=CCn1c(C)nnc1SCC(=O)Nc1oc(C)c2c(C)n[nH]c(=O)c12,i,i,i,-5.26*,i,i,i,i,i
CCc1c(C)sc(NC(=O)c2ccoc2C)c1C(N)=O,i,i,i,-5.95*,i,i,i,i,i
COc1cc(C(CC(=O)Nc2cc(C)ccn2)N2Cc3ccccc3C2=O)cc(OC)c1OC (configuration not stated),i,i,i,i,i,·,·,·,·
CC(C)(C)c1cccc(Oc2nn[nH]n2)c1,i,i,i,-6.86*,i,i,i,i,i
COc1cccc(OC)c1C(=O)N1CCN(Cc2ccccc2C)CC1,i,i,i,-4.62*,i,i,i,i,i
CC(C)Cc1cc(C(=O)N2N=C(C(F)F)CC2(O)C(F)F)c2ccccc2n1 (configuration not stated),i,i,i,i,i,·,·,·,·
O=C(CN1C(=O)NC2(CCCc3ccccc32)C1=O)N1CCc2ccccc2C1 (configuration not stated),i,i,i,-9.25*,i,85.2%*,i,i,i
O=C(CCC1CCCC1)NCCCN1CCOCC1,i,i,i,-6.94*,i,i,i,i,i
Cc1cc2c(C)nc3ccccc3c2o1,i,i,i,-4.75*,i,i,i,i,i
Cn1c(-c2ccc(CN3CCCCC3)o2)nc2ccccc21,i,i,i,-5.31*,i,i,i,i,i
Cc1ccc(S(=O)(=O)N(C)c2ccc(C(=O)NCc3ccccc3F)cc2)cc1,i,i,i,i,i,·,·,·,·
Cc1ccc(NC(=O)c2ccc3ncsc3c2)cc1S(=O)(=O)N(C)C,i,i,i,-5.44*,i,i,i,i,i
CCOC(=O)C1CCN(C(=O)c2ccccc2NS(=O)(=O)c2ccc(F)cc2)CC1,i,i,i,i,i,·,·,·,·
N#Cc1c(-c2ccccc2)cc(-c2ccc(O)cc2)nc1N,i,i,i,i,i,·,·,·,·
Cc1cc(C(=O)COC(=O)c2ccc3c(c2)NC(=O)CS3)c(C)n1CC1CCCO1 (configuration not stated),i,i,i,-5.91*,i,i,i,i,i
S=C(c1ccc2c(c1)OCO2)N1CCOCC1,i,i,i,i,i,·,·,·,·
Cc1ccc(NC(=O)CSc2nnc(N)s2)cc1S(=O)(=O)N1CCOCC1,i,i,i,i,i,·,·,·,·
O=C1c2cnccc2CN1Cc1ccccc1,i,i,i,-5.3*,i,i,i,i,i
CCOC(=O)Cc1csc2nc3sc(C)c(C)c3c(=O)n12,i,i,i,i,i,·,·,·,·
O=C(CNC(=O)c1ccccc1F)OCc1csc(-c2ccccc2)n1,i,i,i,-5.03*,i,i,i,i,i
O=[N+]([O-])c1ccccc1COc1ccc(Cl)c2cccnc12,i,i,i,i,i,·,·,·,·
SMILES,MrgX1 agonist,RGS4 pot,RGS4 block,MrgX1 antag,MrgX1 allo act,MrgX1 ant reconf,HEK293 Ca flux,HEK293 Ca counter,HEK293 Ca cntr2
CCOC(=O)N/C(N)=N/c1nc2ccccc2s1,i,i,i,-7.65*,i,i,i,i,i
O=C(O)c1ccc2c(c1)C(=O)N(c1ccc(Nc3ccccc3)cc1)C2=O,i,i,i,i,i,·,·,·,·
Cc1ccc(NC(=O)COC(=O)Cc2ccsc2)cc1S(=O)(=O)N1CCOCC1,i,i,i,-5.43*,i,i,i,i,i
c1cn2c(NC3CCCCC3)c(-c3ccc(SC4CCCCC4)cc3)nc2cn1,i,i,i,i,i,·,·,·,·
Cc1ccc2c(c1)N(CC(=O)NCCCN1C(C)CCCC1C)C(=O)c1cccnc1O2 (configuration not stated),i,i,i,i,i,·,·,·,·
COCCn1nnnc1CN1CCN(C(=O)c2ccco2)CC1,i,i,i,-6.28*,i,i,i,i,i
COc1ccc(N2C(=O)CC(C)(C)CC2=O)cc1OC,i,i,i,i,i,·,·,·,·
Oc1ccccc1N1CCN(c2ncnc3scc(-c4ccc(F)cc4)c23)CC1,i,i,i,i,i,·,·,·,·
CCC(=O)Nc1ccc(NC(=S)Nc2ccccc2)cc1,i,i,i,-4.76*,i,i,i,i,i
CCOc1ccccc1CN1CCNC(=O)C1CC(=O)NCc1cc(C)n(C)n1 (configuration not stated),i,i,i,i,i,·,·,·,·
CCOc1ccccc1C(=O)NC(C)c1ccc2c(c1)OCO2 (configuration not stated),i,i,i,-5.29*,i,i,i,i,i
Cc1ccc(NC(=O)CSc2cn[nH]n2)cc1,i,i,i,i,i,·,·,·,·
CCCC(C)NC(C)C(=O)NC1CCCC1 (configuration not stated),i,i,i,-4.97*,i,i,i,i,i
CCCCCc1cc(=O)oc2c(C(CCN3CCCCC3)c3ccc(OC)cc3)c(OC)cc(OC)c12 (configuration not stated),i,i,i,i,i,·,·,·,·
CCOc1ccc(-n2ccnc(SCC(=O)NCCc3ccccc3)c2=O)cc1,i,i,i,i,i,·,·,·,·
Cn1c(=O)c2nc(NCc3ccccc3)cnc2n(C)c1=O,i,i,i,i,i,·,·,·,·
Cc1cc(C=C2C(=O)c3ccccc3C2=O)c(C)n1-c1ccc(C(=O)O)cc1,i,i,i,i,i,·,·,·,·
COc1ccc(Br)cc1CNC(=O)C1CCN(c2nnc(N3CCCC3=O)s2)CC1,i,i,i,i,i,·,·,·,·
